Experimental data published in ChEMBL document CHEMBL5329223, “Newly synthesized 6-substituted piperazine/phenyl-9-cyclopentyl containing purine nucleobase analogs act as potent anticancer agents and induce apoptosis via inhibiting Src in hepatocellular carcinoma cells” (RSC Med Chem, 2023).
The source made the active and inactive calls. No cut-off for these calls is given here.

Legend:
[1] = tested on: Huh-7; experiment: Cytotoxicity against human Huh-7 cells assessed as cell growth inhibition incubated for 72 hrs by SRB assay; assay type: functional, cell-based; settings: for IC50: Huh-7, 72 h
Method in brief: (§1)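 Cells seeded at 1000–3000 per well, treated after 24 h with 2.5–40 μM (40, 20, 10, 5, 2.5 μM) for 72 h, in duplicate or triplicate; DMSO negative control. Fixed with 10% TCA 1 h at 4 °C, stained with 0.4% SRB in 1% acetic acid, dye solubilized in 10 mM TBS, A515 read; OD normalized to DMSO control, IC50 from growth-inhibition curves.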

[2] = tested on: HCT-116; experiment: Cytotoxicity against human HCT-116 cells assessed as cell growth inhibition incubated for 72 hrs by SRB assay; assay type: functional, cell-based; settings: for IC50: HCT-116, 72 h; method in brief: as §1
[3] = tested on: MCF7; experiment: Cytotoxicity against human MCF7 cells assessed as cell growth inhibition incubated for 72 hrs by SRB assay; assay type: functional, cell-based; settings: for IC50: MCF7, 72 h; method in brief: as §1
[4] = tested on: HepG2; experiment: Cytotoxicity against human HepG2 cells assessed as cell growth inhibition incubated for 72 hrs by SRB assay; assay type: functional, cell-based; settings: HepG2, 72 h; method in brief: as §1
[5] = tested on: Hep 3B2; experiment: Cytotoxicity against human Hep3B cells assessed as cell growth inhibition incubated for 72 hrs by SRB assay; assay type: functional, cell-based; method in brief: as §1
[6] = tested on: PLC; experiment: Cytotoxicity against human PLC cells assessed as cell growth inhibition incubated for 72 hrs by SRB assay; assay type: functional, cell-based; method in brief: as §1
[7] = tested on: Mahlavu; experiment: Cytotoxicity against human Mahlavu cells assessed as cell growth inhibition incubated for 72 hrs by SRB assay; assay type: functional, cell-based; method in brief: as §1
[8] = Cytotoxicity against human FOCUS cells assessed as cell growth inhibition incubated for 72 hrs by SRB assay; assay type: functional, cell-based; method in brief: as §1
[9] = tested on: SNU-475; experiment: Cytotoxicity against human SNU-475 cells assessed as cell growth inhibition incubated for 72 hrs by SRB assay; assay type: functional, cell-based; settings: SNU-475, 72 h; method in brief: as §1
[10] = tested on: SNU-182; experiment: Cytotoxicity against human SNU-182 cells assessed as cell growth inhibition incubated for 72 hrs by SRB assay; assay type: functional, cell-based; settings: for IC50: SNU-182, 72 h; method in brief: as §1
[11] = tested on: SNU-387; experiment: Cytotoxicity against human SNU-387 cells assessed as cell growth inhibition incubated for 72 hrs by SRB assay; assay type: functional, cell-based; settings: SNU-387, 72 h; method in brief: as §1
[12] = tested on: SNU-398; experiment: Cytotoxicity against human SNU-398 cells assessed as cell growth inhibition incubated for 72 hrs by SRB assay; assay type: functional, cell-based; settings: SNU-398, 72 h; method in brief: as §1
[13] = tested on: SNU-423; experiment: Cytotoxicity against human SNU-423 cells assessed as cell growth inhibition incubated for 72 hrs by SRB assay; assay type: functional, cell-based; settings: SNU-423, 72 h; method in brief: as §1
[14] = tested on: SNU-449; experiment: Cytotoxicity against human SNU-449 cells assessed as cell growth inhibition incubated for 72 hrs by SRB assay; assay type: functional, cell-based; settings: SNU-449, 72 h; method in brief: as §1
[15] = tested on: Huh-7; experiment: Upregulation of intracellular ATP level in human Huh-7 cells at 5 uM incubated for 72 hrs by Kinase Glo assay; assay type: functional, cell-based
Method in brief: (§2)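 Huh7 and Mahlavu cells grown 24 h, then treated with 5 μM for 72 h. Lysates protein-normalized by Bradford; ATP read by Kinase-Glo Plus luminescence per kit protocol. Staurosporine positive control, DMSO negative control.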

[16] = tested on: Mahlavu; experiment: Upregulation of intracellular ATP level in human Mahlavu cells at 5 uM incubated for 72 hrs by Kinase Glo assay; assay type: functional, cell-based; method in brief: as §2
[17] = tested on: Huh-7; experiment: Cytotoxicity against human Huh-7 cells assessed as cell growth inhibition at 0.625 to 5 uM measured upto 72 hrs by RT-CES analysis; assay type: functional, cell-based; settings: dose 0.625-5 µM
Method in brief: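 Huh7 cells, 2000 per well, treated 24 h after seeding alongside DMSO control; cell index from impedance recorded every 30 min; plots for each concentration normalized to DMSO-treated cells.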

[18] = tested on: Huh-7; experiment: Induction of morphological changes in human Huh-7 cells assessed as horseshoe-like condensed nuclei at 5 uM incubated for 72 hrs by Hoechst 33258 dye based microscopy; assay type: functional, cell-based
Method in brief: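 Huh7 cells on coverslips (50 000 per well) given 5 μM or DMSO 24 h after seeding for 72 h; permeabilized with ice-cold methanol 10 min, Hoechst 33258 stain 5 min in the dark, imaged by fluorescence microscopy with 40× objective.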

[19] = tested on: Huh-7; experiment: Induction of cell cycle arrest in human Huh-7 cells assessed as increase in accumulation of cells at subG1 phase at 5 uM incubated for 72 hrs by PI staining based flow cytometry; assay type: functional
Method in brief: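 Huh7 and Mahlavu cells serum-starved 24 h to synchronize, then given 5 μM or DMSO in fresh growth medium for 72 h. Trypsinized, fixed in ice-cold 70% ethanol at least 3 h at −20 °C, PI-stained with a cell cycle kit, analyzed by flow cytometry for SubG1.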

[20] = biological target: Proto-oncogene tyrosine-protein kinase Src (Homo sapiens) (UniProt P12931); experiment: Inhibition of Src activation in human Huh-7 cells assessed as decrease in phosphorylated Src level at 5 uM incubated for 72 hrs by Western blot analysis; assay type: cell-based
Proto-oncogene tyrosine-protein kinase Src (Homo sapiens), sequence (P12931 2-536 limits assumed): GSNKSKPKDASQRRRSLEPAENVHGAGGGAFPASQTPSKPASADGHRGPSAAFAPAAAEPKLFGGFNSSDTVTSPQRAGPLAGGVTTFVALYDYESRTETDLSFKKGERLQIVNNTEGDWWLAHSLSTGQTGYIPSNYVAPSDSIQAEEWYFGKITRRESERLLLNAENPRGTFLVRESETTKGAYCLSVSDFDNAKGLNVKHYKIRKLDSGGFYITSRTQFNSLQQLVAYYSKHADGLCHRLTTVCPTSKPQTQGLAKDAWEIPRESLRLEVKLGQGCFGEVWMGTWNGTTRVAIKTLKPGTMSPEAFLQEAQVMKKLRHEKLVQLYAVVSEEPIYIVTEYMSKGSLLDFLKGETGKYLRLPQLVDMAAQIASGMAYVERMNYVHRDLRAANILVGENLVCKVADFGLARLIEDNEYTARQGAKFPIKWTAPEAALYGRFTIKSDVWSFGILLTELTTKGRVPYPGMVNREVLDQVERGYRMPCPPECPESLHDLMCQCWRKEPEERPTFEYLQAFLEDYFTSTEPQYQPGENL
Method in brief: (§3)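 Huh7 cells (300 000 per dish) treated 24 h after seeding with 5 μM or DMSO for 72 h. Immunoblot for PARP-1, phospho-Src Tyr416, Src, Rb, phospho-Rb Ser807/811, Cdk2; calnexin and actin as loading controls.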

[21] = tested on: Huh-7; experiment: Induction of apoptosis in human Huh-7 cells assessed as increase in PARP-1 cleavage at 5 uM incubated for 72 hrs by Western blot analysis; assay type: functional, cell-based; method in brief: as §3

Compound	IC50 [1] [µM]	IC50 [2] [µM]	IC50 [3] [µM]	IC50 [4] [µM]	IC50 [5] [µM]	IC50 [6] [µM]	IC50 [7] [µM]	IC50 [8] [µM]	IC50 [9] [µM]	IC50 [11] [µM]	IC50 [12] [µM]	IC50 [13] [µM]	IC50 [14] [µM]	IC50 [10] [µM]	other results
O=S(=O)(c1ccccc1)N1CCN(c2ncnc3c2ncn3C2CCCC2)CC1	13.1	12	11.2	–	–	–	–	–	–	–	–	–	–	–	–
COc1ccc(S(=O)(=O)N2CCN(c3ncnc4c3ncn4C3CCCC3)CC2)cc1	7.1	10.4	8.6	2.7	71.8	84.6	9	10.1	57.5	15.8	6.9	6.8	20	–	growth inhibition (GI) [10]: inactive
c1ccc(-c2ncnc3c2ncn3C2CCCC2)cc1	12.8	13.9	15.7	–	–	–	–	–	–	–	–	–	–	–	–
Fc1ccc(-c2ncnc3c2ncn3C2CCCC2)cc1	6.7	6.1	15.6	–	–	–	–	–	–	–	–	–	–	–	–
CN[C@@H]1C[C@H]2O[C@@](C)([C@@H]1OC)n1c3ccccc3c3c4c(c5c6ccccc6n2c5c31)C(=O)NC4	–	–	–	–	–	–	–	–	–	–	–	–	–	–	Activity [15]: inactive; Activity [16]: inactive
O=S(=O)(c1ccc(F)cc1)N1CCN(c2ncnc3c2ncn3C2CCCC2)CC1	9	12	5.2	4.8	6.1	15.4	11.4	12.6	21.6	11.1	8	9.5	16.3	47.9	–
Clc1ccc(N2CCN(c3ncnc4c3ncn4C3CCCC3)CC2)cc1	0.1	0.6	4.1	0.01	0.4	19.3	4	2	12.3	2	1.8	4	6.9	12.2	growth inhibition (GI) [17]: Active; Activity [18]: Active; Activity [19]: Active; inhibition [20]: Active; Activity [15]: inactive; Activity [16]: inactive
Nc1nc(Cl)nc2c1ncn2[C@H]1C[C@H](O)[C@@H](CO)O1 [CLADRIBINE]	0.6	< 0.1	–	0.4	0.1	9.1	< 0.1	< 0.1	2.5	7.1	< 0.1	6.7	37.3	23.3	–
O=S(=O)(c1ccc(Cl)cc1)N1CCN(c2ncnc3c2ncn3C2CCCC2)CC1	34.4	44.8	10.5	–	–	–	–	–	–	–	–	–	–	–	–
Cc1ccc(-c2ncnc3c2ncn3C2CCCC2)cc1	23.8	22.4	17.7	–	–	–	–	–	–	–	–	–	–	–	–
Clc1ccc(N2CCN(c3ncnc4c3ncn4C3CCCC3)CC2)cc1Cl	0.04	0.04	0.16	0.02	0.03	7	0.1	0.5	2.5	20	0.2	9.9	< 0.1	65	–
Cc1ccc(S(=O)(=O)N2CCN(c3ncnc4c3ncn4C3CCCC3)CC2)cc1	49	197	171	–	–	–	–	–	–	–	–	–	–	–	–
Clc1ccc(-c2ncnc3c2ncn3C2CCCC2)cc1	15.6	–	–	–	–	–	–	–	–	–	–	–	–	–	growth inhibition (GI) [2]: inactive; growth inhibition (GI) [3]: inactive
O=S(=O)(c1ccc(C(F)(F)F)cc1)N1CCN(c2ncnc3c2ncn3C2CCCC2)CC1	12.3	32.4	12.7	–	–	–	–	–	–	–	–	–	–	–	–
COc1ccc(N2CCN(c3ncnc4c3ncn4C3CCCC3)CC2)cc1	1.3	5	1	0.3	0.3	9.3	0.6	2.6	13	38	0.3	15	2	13	growth inhibition (GI) [17]: Active; Activity [18]: Active; Activity [19]: Active; Activity [21]: Active; Activity [15]: inactive; Activity [16]: inactive
FC(F)(F)c1ccc(-c2ncnc3c2ncn3C2CCCC2)cc1	29.8	6	20.3	–	–	–	–	–	–	–	–	–	–	–	–
OC[C@H]1O[C@@H](n2cnc3c2N=CNC[C@H]3O)C[C@@H]1O	–	–	–	–	–	–	–	–	–	–	–	–	–	–	growth inhibition (GI) [1]: inactive; growth inhibition (GI) [2]: inactive; growth inhibition (GI) [3]: inactive
FC(F)(F)Oc1ccc(-c2ncnc3c2ncn3C2CCCC2)cc1	15.1	26.3	24	–	–	–	–	–	–	–	–	–	–	–	–
Cc1ccc(N2CCN(c3ncnc4c3ncn4C3CCCC3)CC2)cc1	1.4	1.9	6.4	0.9	3.1	20.7	4.2	5	17.7	88	1.9	17.5	17	61	–
Fc1ccc(N2CCN(c3ncnc4c3ncn4C3CCCC3)CC2)cc1	1.5	1.6	9.1	0.5	4.3	6	7	1.5	7	26	1	16	3.3	41	growth inhibition (GI) [17]: Active; Activity [18]: Active; Activity [19]: Active; Activity [21]: Active; Activity [15]: inactive; Activity [16]: inactive
Brc1ccc(-c2ncnc3c2ncn3C2CCCC2)cc1	16	–	56.1	–	–	–	–	–	–	–	–	–	–	–	inhibition [2]: inactive
COc1ccc(-c2ncnc3c2ncn3C2CCCC2)cc1	10.6	39	19.5	–	–	–	–	–	–	–	–	–	–	–	–
CC(C)(C)c1ccc(-c2ncnc3c2ncn3C2CCCC2)cc1	6.3	6.6	12.6	2.7	6.7	3.4	4	2	12.3	2	1.8	4	6.9	12.2	–
Nc1nc(F)nc2c1ncn2[C@@H]1O[C@H](CO)[C@@H](O)[C@@H]1O [FLUDARABINE]	24.4	8.3	–	17	27.8	41.7	14.2	13.7	41.5	33.8	0.2	32.6	25.1	37.2	–
CC(C)c1ccc(S(=O)(=O)N2CCN(c3ncnc4c3ncn4C3CCCC3)CC2)cc1	14.7	11.5	17.2	–	–	–	–	–	–	–	–	–	–	–	–
O=S(=O)(c1ccc(Br)cc1)N1CCN(c2ncnc3c2ncn3C2CCCC2)CC1	8	8.4	6.5	6.3	4.3	9.2	20.5	15.9	9	15.9	4	10.5	8.5	60.6	–
